# Measurements taken from ChEMBL document CHEMBL4477212 (J Med Chem, 2016).
# Columns and labels:
# CEM-SS [1] = assay: Cytotoxicity against human CEM-SS cells assessed as cell viability at 10 uM after 6 days by MTS assay; assay type: cell-based; conditions: 144 h
# Procedure, shortened: (§1)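 Single-concentration screen (10 μM) in CEM-SS cells infected with pre-titered HIV-1 IIIB, sized so virus control wells lose 70–95% viability. Incubation was 6 days and read-out was by MTS. Percent CPE reduction was calculated against virus control wells (cells plus virus). Percent viability was calculated against cell-only control wells. Plates included compound toxicity and colorimetric controls, and AZT as positive control.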
# [2] = test system: Human immunodeficiency virus 1; assay: Antiviral activity against HIV1 3B infected in human CEM-SS cells assessed as reduction of virus-induced cytopathic effect at 10 uM after 6 days by MTS assay; assay type: functional; design: scale not given: the % may be the effect or the level left; procedure, shortened: as §1
# [3] = biological target: Human immunodeficiency virus type 1 integrase (Human immunodeficiency virus 1, UniProt Q7ZJM1); assay: Inhibition of HIV1 recombinant integrase expressed in Escherichia coli using [32P]-labeled oligonucleotide as substrate after 60 mins by strand transfer activity assay
# Human immunodeficiency virus type 1 integrase, sequence (Q7ZJM1 whole entry): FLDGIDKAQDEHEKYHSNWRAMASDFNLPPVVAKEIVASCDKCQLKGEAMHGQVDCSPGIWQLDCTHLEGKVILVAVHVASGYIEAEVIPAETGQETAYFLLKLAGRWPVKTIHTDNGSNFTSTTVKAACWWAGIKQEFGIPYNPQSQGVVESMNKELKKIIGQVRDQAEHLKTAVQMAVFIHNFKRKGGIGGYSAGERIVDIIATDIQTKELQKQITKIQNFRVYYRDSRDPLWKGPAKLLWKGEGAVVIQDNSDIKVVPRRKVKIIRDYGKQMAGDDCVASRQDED
# [4] = test system: Human immunodeficiency virus 1; assay: Antiviral activity against HIV1 infected in human P4R5 cells assessed as reduction of virus replication preincubated with cells for 24 hrs followed by viral infection for 48 hrs by 4-methylumbelliferylgalactoside-based MAGI assay; assay type: functional, organism-based
# [5] = Therapeutic index, ratio of CC50 for human CEM-SS cells to EC50 for HIV1 3B infected in human CEM-SS cells; assay type: toxicity, cell-based; conditions: read-out: Ratio CC50/EC50
# CEM-SS [6] = assay: Cytotoxicity against human CEM-SS cells assessed as cell death after 6 days by MTS assay; assay type: cell-based; conditions: 144 h
# Procedure, shortened: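 Dose-response format in CEM-SS cells exposed to compound alone (toxicity control wells) alongside the HIV-1 IIIB cytoprotection plates. Incubation was 6 days and viability was measured by MTS. CC50 is the concentration giving 50% cell death, determined from the dose-response data.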
# [7] = test system: Human immunodeficiency virus 1; assay: Antiviral activity against HIV1 3B infected in human CEM-SS cells assessed as reduction of virus-induced cytopathic effect after 6 days by MTS assay; assay type: functional, organism-based; conditions: Human immunodeficiency virus 1, 3B, 144 h
# [8] = biological target: Human immunodeficiency virus type 1 reverse transcriptase (Human immunodeficiency virus 1, UniProt Q72547); assay: Inhibition of RNase H activity of full length HIV1 reverse transcriptase using RNA-DNA duplex HTS-1 substrate
# [9] = Half life in human plasma; assay type: ADME, cell-free
# [10] = Half life of the compound in DPBS; assay type: physicochemical
# [11] = Intrinsic clearance in human liver microsomes assessed as glucuronidation during phase 2 measured per mg of protein
# [12] = Intrinsic clearance in mouse liver microsomes assessed as glucuronidation during phase 2 measured per mg of protein; assay type: ADME, Microsome
# [13] = Plasma protein binding in mouse; assay type: ADME, cell-free
# [14] = Aqueous solubility of the compound in DPBS; assay type: physicochemical; conditions: buffer
# [15] = Plasma protein binding in human; assay type: ADME, cell-free
# [16] = Half life in mouse plasma; assay type: ADME, cell-free
# [17] = Intrinsic clearance in human liver microsomes during phase 1 measured per mg of protein; assay type: ADME, Microsome
# [18] = test system: Human immunodeficiency virus 1; assay: Fold resistance, ratio of EC50 for raltegravir-resistant HIV1 1556-1 expressing integrase Y143C mutant to EC50 for HIV1 expressing wild-type integrase; assay type: functional
# [19] = test system: Human immunodeficiency virus 1; assay: Fold resistance, ratio of EC50 for raltegravir-resistant HIV1 8070-2 expressing integrase G140S/Q148H mutant to EC50 for HIV1 expressing wild-type integrase; assay type: functional
# [20] = test system: Human immunodeficiency virus 1; assay: Fold resistance, ratio of EC50 for raltegravir-resistant HIV1 4736-2 expressing integrase N155H mutant to EC50 for HIV1 expressing wild-type integrase; assay type: functional
# [21] = test system: Human immunodeficiency virus 1; assay: Fold resistance, ratio of EC50 for raltegravir-resistant HIV1 8070-1 expressing integrase G140S/Y143H/Q148H mutant to EC50 for HIV1 expressing wild-type integrase; assay type: functional
structure (smiles),measurement,setting,value
O=C(NCc1ccc(F)cc1)c1c2n(c(=O)n(O)c1=O)CCCN2,Activity,CEM-SS [1],5.5%
same,Activity,[2],0%
same,IC50,[3],430 nM
CCNc1c(C(=O)NCc2ccc(F)cc2)c(=O)n(O)c(=O)n1C,Activity,CEM-SS [1],10%
same,Activity,[2],6.5%
same,IC50,[3],> 100000 nM
CC(C)Nc1[nH]c(=O)n(O)c(=O)c1C(=O)NCc1ccccc1,Activity,CEM-SS [1],90%
same,Activity,[2],98%
same,IC50,[3],150 nM
CCNc1[nH]c(=O)n(O)c(=O)c1C(=O)NCc1ccc(F)c(F)c1,EC50,[4],300 nM
same,Activity,CEM-SS [1],100%
same,selectivity ratio,[5],430
same,Activity,[2],100%
same,CC50,CEM-SS [6],21000 nM
same,EC50,[7],49 nM
same,IC50,[8],26 nM
same,IC50,[3],77 nM
Nc1[nH]c(=O)n(O)c(=O)c1C(=O)NCc1ccccc1,Activity,CEM-SS [1],100%
same,Activity,[2],99%
same,IC50,[3],900 nM
O=C(NCc1ccccc1)c1c(Nc2ccccc2)[nH]c(=O)n(O)c1=O,Activity,CEM-SS [1],21%
same,Activity,[2],0%
same,IC50,[3],> 100000 nM
CCNc1[nH]c(=O)n(O)c(=O)c1C(=O)NCc1ccc(C)c(F)c1,EC50,[4],1300 nM
same,Activity,CEM-SS [1],100%
same,t1/2,[9],> 24 h
same,half-life,[10],> 24 h
same,CLH,[11],357 µL/min
same,selectivity ratio,[5],130
same,CLH,[12],1342 µL/min/mg
same,PPB,[13],95.9%
same,Activity,[2],100%
same,solubility,[14],81 µM
same,CC50,CEM-SS [6],20000 nM
same,EC50,[7],150 nM
same,PPB,[15],98.9%
same,t1/2,[16],> 24 h
same,CLH,[17],< 0.1 µL/min/mg
same,IC50,[8],20 nM
same,IC50,[3],51 nM
O=C(NCc1ccccc1)c1c(Nc2ccc(-c3ccccc3)cc2)[nH]c(=O)n(O)c1=O,Activity,CEM-SS [1],13%
same,Activity,[2],0%
same,IC50,[3],> 100000 nM
CCNc1[nH]c(=O)n(O)c(=O)c1C(=O)NCc1cc(F)ccc1Cl,Activity,CEM-SS [1],73%
same,Activity,[2],62%
same,IC50,[3],95 nM
CCNc1[nH]c(=O)n(O)c(=O)c1C(=O)NCCc1ccccc1,Activity,CEM-SS [1],87%
same,Activity,[2],99%
same,IC50,[3],100 nM
CCNc1[nH]c(=O)n(O)c(=O)c1C(=O)NCc1cc(F)ccc1F,Activity,CEM-SS [1],87%
same,Activity,[2],92%
same,IC50,[3],68 nM
O=C(NCc1ccccc1)c1c(NC2CC2)[nH]c(=O)n(O)c1=O,Activity,CEM-SS [1],91%
same,Activity,[2],98%
same,IC50,[3],210 nM
CNc1[nH]c(=O)n(O)c(=O)c1C(=O)NCc1cccc(Cl)c1F,Activity,CEM-SS [1],100%
same,Activity,[2],100%
same,IC50,[3],110 nM
CCNc1[nH]c(=O)n(O)c(=O)c1C(=O)NCc1cc(F)cc(F)c1,Activity,CEM-SS [1],100%
same,Activity,[2],100%
same,IC50,[3],230 nM
CNc1[nH]c(=O)n(O)c(=O)c1C(=O)NCc1ccc(F)cc1,Activity,CEM-SS [1],89%
same,Activity,[2],100%
same,IC50,[3],110 nM
CCNc1[nH]c(=O)n(O)c(=O)c1C(N)=O,IC50,[3],> 100000 nM
CCNc1[nH]c(=O)n(O)c(=O)c1C(=O)NCCCl,Activity,CEM-SS [1],100%
same,Activity,[2],5.1%
same,IC50,[3],> 100000 nM
CCNc1[nH]c(=O)n(O)c(=O)c1C(=O)NCc1ccc(Cl)c(F)c1,EC50,[4],800 nM
same,Activity,CEM-SS [1],100%
same,Activity,[2],100%
same,CC50,CEM-SS [6],19000 nM
same,EC50,[7],190 nM
same,IC50,[8],22 nM
same,IC50,[3],120 nM
CCCNc1[nH]c(=O)n(O)c(=O)c1C(=O)NCc1ccccc1,Activity,CEM-SS [1],97%
same,Activity,[2],100%
same,IC50,[3],66 nM
CC(C)(C)Nc1[nH]c(=O)n(O)c(=O)c1C(=O)NCc1ccccc1,Activity,CEM-SS [1],17%
same,Activity,[2],0%
same,IC50,[3],81 nM
CCCNc1[nH]c(=O)n(O)c(=O)c1C(=O)NCc1cccc(Cl)c1F,Activity,CEM-SS [1],48%
same,Activity,[2],33%
same,IC50,[3],58 nM
CCNc1[nH]c(=O)n(O)c(=O)c1C(=O)NCc1cccc(F)c1,Activity,CEM-SS [1],90%
same,Activity,[2],100%
same,IC50,[3],68 nM
CCNc1[nH]c(=O)n(O)c(=O)c1C(=O)Nc1ccccc1,Activity,CEM-SS [1],27%
same,Activity,[2],11%
same,IC50,[3],35000 nM
CCNc1[nH]c(=O)n(O)c(=O)c1C(=O)NCc1ccc(F)cc1F,EC50,[4],70 nM
same,Activity,CEM-SS [1],92%
same,selectivity ratio,[5],1500
same,Activity,[2],100%
same,CC50,CEM-SS [6],47000 nM
same,EC50,[7],32 nM
same,IC50,[8],10 nM
same,IC50,[3],48 to 68 nM
Cc1cn([C@H]2C[C@H](N=[N+]=[N-])[C@@H](CO)O2)c(=O)[nH]c1=O [ZIDOVUDINE],Ratio EC50,[18],1.4
same,Ratio EC50,[19],0.5
same,Ratio EC50,[20],0.7
same,Ratio EC50,[21],0.9
CNc1[nH]c(=O)n(O)c(=O)c1C(=O)NCc1ccccc1,EC50,[4],3700 nM
same,Activity,CEM-SS [1],98%
same,t1/2,[9],> 24 h
same,half-life,[10],> 24 h
same,CLH,[11],51 µL/min
same,selectivity ratio,[5],70
same,CLH,[12],500 µL/min/mg
same,PPB,[13],70.9%
same,Activity,[2],100%
same,solubility,[14],138 µM
same,CC50,CEM-SS [6],58000 nM
same,EC50,[7],830 nM
same,PPB,[15],99.2%
same,t1/2,[16],> 24 h
same,CLH,[17],0.8 µL/min/mg
same,IC50,[8],61 nM
same,IC50,[3],80 nM
CCNc1[nH]c(=O)n(O)c(=O)c1C(=O)Oc1ccccc1,Activity,CEM-SS [1],100%
same,Activity,[2],50%
same,IC50,[3],> 100000 nM
CCNc1[nH]c(=O)n(O)c(=O)c1C(=O)NCc1cccc(Cl)c1F,EC50,[4],300 nM
same,Activity,CEM-SS [1],100%
same,Ratio EC50,[18],0.4
same,t1/2,[9],> 24 h
same,Ratio EC50,[19],13
same,half-life,[10],> 24 h
same,selectivity ratio,[5],1200
same,CLH,[12],1065 µL/min/mg
same,PPB,[13],94%
same,Activity,[2],100%
same,solubility,[14],11 µM
same,Ratio EC50,[20],2.4
same,Ratio EC50,[21],6.3
same,CC50,CEM-SS [6],18000 nM
same,EC50,[7],15 nM
same,PPB,[15],98.4%
same,t1/2,[16],> 24 h
same,CLH,[17],< 0.1 µL/min/mg
same,IC50,[8],29 nM
same,IC50,[3],21 nM
CCNc1[nH]c(=O)n(O)c(=O)c1C(=O)NCc1ccccc1,EC50,[4],300 nM
same,Activity,CEM-SS [1],100%
same,t1/2,[9],> 24 h
same,half-life,[10],> 24 h
same,CLH,[11],355 µL/min
same,selectivity ratio,[5],380
same,CLH,[12],732 µL/min/mg
same,PPB,[13],83.9%
same,Activity,[2],100%
same,solubility,[14],1091 µM
same,CC50,CEM-SS [6],23000 nM
same,EC50,[7],61 nM
same,PPB,[15],99.1%
same,t1/2,[16],> 24 h
same,CLH,[17],< 0.1 µL/min/mg
same,IC50,[8],42 nM
same,IC50,[3],33 nM
CNc1[nH]c(=O)n(O)c(=O)c1C(=O)NCc1cccc(F)c1,Activity,CEM-SS [1],95%
same,Activity,[2],100%
same,IC50,[3],250 nM
CCNc1[nH]c(=O)n(O)c(=O)c1C(=O)NCc1ccc(F)cc1,EC50,[4],90 nM
same,Activity,CEM-SS [1],99%
same,t1/2,[9],> 24 h
same,half-life,[10],> 24 h
same,selectivity ratio,[5],580
same,CLH,[12],1240 µL/min/mg
same,PPB,[13],86.5%
same,Activity,[2],100%
same,solubility,[14],150 µM
same,CC50,CEM-SS [6],19000 nM
same,EC50,[7],33 nM
same,PPB,[15],99.4%
same,t1/2,[16],> 24 h
same,CLH,[17],< 0.1 µL/min/mg
same,IC50,[8],11 nM
same,IC50,[3],49 nM
